Measurements published in ChEMBL document CHEMBL1155265, “Design, synthesis and in vitro antibacterial/antifungal evaluation of novel 1-ethyl-6-fluoro-1,4-dihydro-4-oxo-7(1-piperazinyl)quinoline-3-carboxylic acid derivatives” (2009).

What was measured:
Assay type in all cases: functional
[1] = system: Cytospora mali; experiment: Antifungal activity against Valsa mali at 200 mg/L by plate growth rate method; settings: read-out: GI
In short: (§1)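 Compound dissolved in DMSO and mixed into molten PDA at 45 °C at 200 mg/L, then plates allowed to set. A 5 mm mycelial agar disc was placed at the centre. Plates were incubated at 28 °C in the dark until the untreated control covered the plate. Colony diameters were measured and growth inhibition calculated by Abbott's formula. Each compound was tested three times.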

[2] = system: Fusarium graminearum; experiment: Antifungal activity against Gibberella zeae at 200 mg/L by plate growth rate method; settings: read-out: GI
In short: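 Plate growth rate method: compound dissolved in DMSO, mixed into sterile PDA at 45 °C to 200 mg/L, plates poured. A 5 mm mycelium agar disc placed centrally; incubated at 28 °C in the dark until the untreated control covered the plate. Colony diameters measured; growth inhibition computed by Abbott's formula. Each compound tested three times.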

[3] = system: Erwinia; experiment: Antibacterial activity against Erwinia aroideae at 50 mg/L after 24 hrs by agar well diffusion method; settings: read-out: DIZ
In short: (§2)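 Bacteria plated as 0.8 mL of 24-h-old inoculum mixed into 60 mL sterile molten agar cooled to 45 °C, poured into three dishes. Wells bored with centres at least 24 mm apart. Test sample at 50 mg/L in DMSO added to wells. DMSO served as negative control and agricultural streptomycin sulfate as positive control. Read-out was inhibition zone diameter (mm).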

[4] = system: Bacillus subtilis; experiment: Antibacterial activity against Bacillus subtilis at 50 mg/L after 24 hrs by agar well diffusion method; settings: read-out: DIZ; in short: as §2
[5] = system: Xanthomonas axonopodis; experiment: Antibacterial activity against Xanthomonas axonopodis at 50 mg/L after 24 hrs by agar well diffusion method; settings: read-out: DIZ; in short: as §2
[6] = system: Xanthomonas oryzae; experiment: Antibacterial activity against Xanthomonas oryzae at 50 mg/L after 24 hrs by agar well diffusion method; settings: read-out: DIZ
[7] = system: Rhizoctonia solani; experiment: Antifungal activity against Rhizoctonia solani at 200 mg/L by plate growth rate method; settings: read-out: GI; in short: as §1
[8] = system: Ralstonia solanacearum; experiment: Antibacterial activity against Ralstonia solanacearum at 50 mg/L after 24 hrs by agar well diffusion method; settings: read-out: DIZ

SMILES	inhibition of growth at 200 µg/mL [1] [%]	inhibition of growth at 200 µg/mL [2] [%]	zone of inhibition at 50 µg/mL [3] [mm]	zone of inhibition at 50 µg/mL [4] [mm]	zone of inhibition at 50 µg/mL [5] [mm]	zone of inhibition at 50 µg/mL [6] [mm]	inhibition of growth at 200 µg/mL [7] [%]	zone of inhibition at 50 µg/mL [8] [mm]
CCn1cc(C(=O)O)c(=O)c2cc(F)c(N3CCN(C(=O)c4ccccc4)CC3)cc21	42	23	17.9	20.7	15.8	22.7	25	5.92
CCn1cc(C(=O)O)c(=O)c2cc(F)c(N3CCN(C(=O)c4ccccc4Br)CC3)cc21	44	34	16.2	20.1	14.6	16.5	15	8.14
CCn1cc(C(=O)O)c(=O)c2cc(F)c(N3CCN(C(=O)c4ccccc4Cl)CC3)cc21	41	27	16	19	14.2	16.9	5	8.97
CCn1cc(C(=O)O)c(=O)c2cc(F)c(N3CCN(C(=O)c4ccc(C)cc4)CC3)cc21	37	28	14.6	17.1	13	19.7	36	3.22
CCn1cc(C(=O)O)c(=O)c2cc(F)c(N3CCN(C(=O)c4ccc(Cl)cc4)CC3)cc21	16	27	16.6	18.5	12.9	17.7	21	1.47
CCn1cc(C(=O)O)c(=O)c2cc(F)c(N3CCN(C(=O)Cc4cccc5ccccc45)CC3)cc21	0	12	10.4	13.2	9.99	9.35	5	0
CCn1cc(C(=O)O)c(=O)c2cc(F)c(N3CCN(C(=O)/C=C/c4ccc(OC)cc4)CC3)cc21	5	1	8.02	8.91	6.83	5.35	94	0
CCn1cc(C(=O)O)c(=O)c2cc(F)c(N3CCN(C(=O)/C=C/c4ccc(Cl)cc4Cl)CC3)cc21	6	2	2.92	2.08	5.91	4.44	0	0
CCn1cc(C(=O)O)c(=O)c2cc(F)c(N3CCN(C(=O)c4ccccc4O)CC3)cc21	17	15	16.5	22.7	14.4	16.7	0	2.06
COC(=O)Nc1nc2ccccc2[nH]1 [CARBENDAZIM]	95	100					100	
CN[C@@H]1[C@H](O[C@H]2[C@H](O[C@H]3[C@H](O)[C@@H](O)[C@H](N=C(N)N)[C@@H](O)[C@@H]3N=C(N)N)O[C@@H](C)[C@]2(O)C=O)O[C@@H](CO)[C@H](O)[C@H]1O [STREPTOMYCIN]			0.5	25	0.2	0.81		17.3
